# Measurements: article PMC7340475 (Drug Design, Development and Therapy, 2020)
# Like-named read-outs stand apart in the source and are kept apart here.
# Columns and labels:
# α2A-AR [1] = target: T1, α2A-AR (Homo sapiens, UniProt P08913); experiment: Saturation binding assay of the radioligand; settings: read-out: KD α2A-AR
# T1 sequence (P08913 1-465): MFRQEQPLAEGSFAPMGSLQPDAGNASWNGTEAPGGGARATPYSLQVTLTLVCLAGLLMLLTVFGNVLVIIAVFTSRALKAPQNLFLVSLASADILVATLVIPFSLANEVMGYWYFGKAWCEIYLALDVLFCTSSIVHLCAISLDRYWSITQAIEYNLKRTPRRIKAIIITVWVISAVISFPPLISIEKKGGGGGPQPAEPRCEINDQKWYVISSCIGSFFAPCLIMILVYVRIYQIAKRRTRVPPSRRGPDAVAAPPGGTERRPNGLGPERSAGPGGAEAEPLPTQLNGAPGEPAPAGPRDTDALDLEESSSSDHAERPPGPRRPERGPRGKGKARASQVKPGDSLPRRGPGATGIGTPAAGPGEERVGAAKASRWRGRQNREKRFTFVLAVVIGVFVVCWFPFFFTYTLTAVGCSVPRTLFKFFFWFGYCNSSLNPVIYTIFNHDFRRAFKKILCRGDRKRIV
# How it was run: (§1)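 Saturation binding used membranes from COS-7 cells transiently expressing each human α2-AR subtype. Membranes were incubated 1 h at room temperature with 0.1–10 nM [125I]-PIC in 50 mM Tris-HCl/120 mM sucrose. […] Reactions were stopped with PBS and filtered through GF/B. Radioactivity was counted and KD came from nonlinear regression.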
# α2C-AR = target: T2, α2C-AR (Homo sapiens, UniProt P18825); experiment: Saturation binding assay of the radioligand; settings: read-out: KD α2C-AR
# T2 sequence (P18825 1-462): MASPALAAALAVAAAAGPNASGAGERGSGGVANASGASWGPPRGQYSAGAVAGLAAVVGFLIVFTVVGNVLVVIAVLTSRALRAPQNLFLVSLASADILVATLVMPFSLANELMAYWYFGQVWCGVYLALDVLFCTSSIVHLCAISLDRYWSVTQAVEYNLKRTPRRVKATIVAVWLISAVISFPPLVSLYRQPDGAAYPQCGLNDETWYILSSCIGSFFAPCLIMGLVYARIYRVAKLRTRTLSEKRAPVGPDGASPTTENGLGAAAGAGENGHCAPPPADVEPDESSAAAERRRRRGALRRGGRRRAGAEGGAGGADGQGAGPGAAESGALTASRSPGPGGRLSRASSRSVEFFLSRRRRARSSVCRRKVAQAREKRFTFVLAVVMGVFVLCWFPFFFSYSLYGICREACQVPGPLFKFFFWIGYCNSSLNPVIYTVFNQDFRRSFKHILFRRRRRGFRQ
# How it was run: as §1
# CHO cells = settings: cited from earlier work
# α2A-AR [2] = target: T1, α2A-AR; experiment: cAMP-Glo assay, forskolin induced cAMP accumulation in transfected COS-7 cells; format: cell-based
smiles,measurement,setting,value
"Clc1cc(I)cc(Cl)c1NC1=NCCN1 [[^125I]-PIC, [^125I]-paraiodoclonidine]",Kd,α2A-AR [1],0.209 ± 0.06 nM
same,Kd,α2C-AR,0.802 ± 0.053 nM
CNC[C@H](O)c1ccc(O)c(O)c1 [epinephrine],effect on cAMP production,CHO cells; from 10^−7 to 10^−6 M,increase
same,effect on cAMP production,CHO cells; from 10^−9 to 10^−8 M,inhibition
NC[C@H](O)c1ccc(O)c(O)c1 [norepinephrine],effect on cAMP production,α2A-AR [2]; higher concentrations (10^−3-10^−7M),stimulated the expression of cAMP
same,effect on cAMP production,α2A-AR [2]; lower concentrations (10^−10-10^−8M),inhibited the production of cAMP
Cc1ccc(N(CC2=NCCN2)c2cccc(O)c2)cc1 [phentolamine],"effect on the production of cAMP, compound alone","α2A-AR [2]; forskolin, no norepinephrine",did not have any effect
